ChEMBL document CHEMBL3751760, “Discovery of Novel Potent and Selective Agonists at the Melanocortin-3 Receptor” (J Med Chem, 2015)
Blank lines part the entries; values can stand above or below the compound they belong to. Calls of active or inactive are those of the source. The rule behind the calls is not given here. Where a SMILES comes first, the peptide text is derived from it. Bridges are numbered along the chain shown (N, C = ends). [ ]: non-standard residue; d: D form. d2Nal = N[C@H](Cc1ccc2ccccc2c1)C(=O)O; Nle = CCCC[C@H](N)C(=O)O

Legend:
[1] = molecular target: T1, Melanocyte-stimulating hormone receptor (Homo sapiens, UniProt Q01726); assay: Displacement of 125I-labeled [Nle4,DPhe7]-alpha-MSH from human melanocortin 1 receptor expressed in HEK293 cells incubated for 40 mins by gamma counting analysis; assay type: cell-based
Procedure, shortened: (§1)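 Whole-cell competition on stably transfected HEK293 cells, 100000 cells/well, seeded 48 h ahead. Binding buffer: MEM with Earle's salts, 25 mM HEPES pH 7.4, 0.2% BSA, 1 mM 1,10-phenanthroline, leupeptin, bacitracin. After washing, cells lysed with NaOH/Triton X-100 and read by γ counting.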
Target sequence in this assay (Q01726 whole entry): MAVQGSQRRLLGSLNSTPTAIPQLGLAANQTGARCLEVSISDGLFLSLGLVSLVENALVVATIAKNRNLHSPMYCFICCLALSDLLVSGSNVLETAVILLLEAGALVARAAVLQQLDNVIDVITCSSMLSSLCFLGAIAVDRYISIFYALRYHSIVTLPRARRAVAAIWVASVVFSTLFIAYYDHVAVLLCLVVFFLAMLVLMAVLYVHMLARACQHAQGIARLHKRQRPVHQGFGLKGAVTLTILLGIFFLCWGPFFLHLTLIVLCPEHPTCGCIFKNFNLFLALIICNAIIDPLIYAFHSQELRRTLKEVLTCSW

[2] = molecular target: T2, Melanocortin receptor 3 (Homo sapiens, UniProt P41968); assay: Displacement of 125I-labeled [Nle4,DPhe7]-alpha-MSH from human melanocortin 3 receptor expressed in HEK293 cells incubated for 40 mins by gamma counting analysis; assay type: cell-based
[3] = molecular target: T3, Melanocortin receptor 4 (Homo sapiens, UniProt P32245); assay: Displacement of 125I-labeled [Nle4,DPhe7]-alpha-MSH from human melanocortin 4 receptor expressed in HEK293 cells incubated for 40 mins by gamma counting analysis; assay type: cell-based
[4] = molecular target: T1, Melanocyte-stimulating hormone receptor; assay: Agonist activity at human melanocortin 1 receptor expressed in HEK293 cells assessed as intracellular cAMP accumulation incubated for 3 mins in presence of IBMX; assay type: functional, cell-based
Procedure, shortened: (§2)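 HEK293 cells stably expressing the receptor were grown in MEM with 10% FBS and seeded 48 h ahead to 100000 cells/well. Cells were preincubated in EBSS with IBMX (0.5 mM) for 1 min at 37 °C, then given varied peptide concentrations for 3 min at 37 °C. The reaction was stopped with ice-cold Tris/EDTA, lysates were boiled 15 min, and cAMP was read by competitive binding kit.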
Target sequence in this assay (Q01726 whole entry): as above

[5] = molecular target: T1, Melanocyte-stimulating hormone receptor; assay: Agonist activity at human melanocortin 1 receptor expressed in HEK293 cells assessed as increase in intracellular cAMP accumulation incubated for 3 mins relative to MT-2; assay type: functional, cell-based
Procedure, shortened: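 Stably transfected HEK293 cells grown in MEM with 10% FBS, penicillin/streptomycin and 1 mM sodium pyruvate, seeded 48 h ahead to 100000 cells/well. Cells preincubated 1 min at 37 °C in EBSS with IBMX (0.5 mM), then exposed to a concentration series for 3 min at 37 °C. Stopped with ice-cold Tris/EDTA, boiled 15 min, cAMP measured by competitive binding kit. Maximal cAMP expressed relative to the MT-II maximum; N = 4.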
Target sequence in this assay (Q01726 whole entry, looked up): as the sequence (Q01726 whole entry) above

[6] = molecular target: T4, Melanocortin receptor 5 (Homo sapiens, UniProt P33032); assay: Displacement of 125I-labeled [Nle4,DPhe7]-alpha-MSH from human melanocortin 5 receptor expressed in HEK293 cells at 10 uM incubated for 40 mins by gamma counting analysis; assay type: cell-based
Procedure, shortened: as §1, with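 “bacitracin. Unlabeled peptide plus 125I-[Nle4,DPhe7]-α-MSH (0.1386 nM, 100000 cpm/well) for 40 min at 37 °C.” for “bacitracin.”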

[7] = molecular target: T2, Melanocortin receptor 3; assay: Agonist activity at human melanocortin 3 receptor expressed in HEK293 cells assessed as intracellular cAMP accumulation at 10 uM incubated for 3 mins in presence of IBMX; assay type: functional, cell-based
Procedure, shortened: (§3)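 Stably transfected HEK293 cells were grown in MEM with 10% FBS, penicillin/streptomycin and 1 mM sodium pyruvate, and seeded 48 h before assay to 100000 cells/well. Cells were preincubated 1 min at 37 °C in EBSS with IBMX (0.5 mM), then exposed to peptide for 3 min at 37 °C. The reaction was stopped with ice-cold Tris/EDTA, lysates were boiled 15 min, and cAMP was read by competitive binding kit.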

[8] = molecular target: T3, Melanocortin receptor 4; assay: Agonist activity at human melanocortin 4 receptor expressed in HEK293 cells assessed as intracellular cAMP accumulation at 10 uM incubated for 3 mins in presence of IBMX; assay type: functional, cell-based; procedure, shortened: as §3
[9] = molecular target: T4, Melanocortin receptor 5; assay: Agonist activity at human melanocortin 5 receptor expressed in HEK293 cells assessed as intracellular cAMP accumulation at 10 uM incubated for 3 mins in presence of IBMX; assay type: functional, cell-based; procedure, shortened: as §3
[10] = molecular target: T1, Melanocyte-stimulating hormone receptor; assay: Displacement of 125I-labeled [Nle4,DPhe7]-alpha-MSH from human melanocortin 1 receptor expressed in HEK293 cells at 10 uM incubated for 40 mins by gamma counting analysis; assay type: cell-based
Procedure, shortened: as §1, with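 “bacitracin. Unlabeled peptide plus 125I-[Nle4,DPhe7]-α-MSH (0.1386 nM, 100000 cpm/well) for 40 min at 37 °C.” for “bacitracin.”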
Target sequence in this assay (Q01726 whole entry, looked up): as the sequence (Q01726 whole entry) above

[11] = molecular target: T4, Melanocortin receptor 5; assay: Displacement of 125I-labeled [Nle4,DPhe7]-alpha-MSH from human melanocortin 5 receptor expressed in HEK293 cells incubated for 40 mins by gamma counting analysis; assay type: cell-based
[12] = molecular target: T2, Melanocortin receptor 3; assay: Agonist activity at human melanocortin 3 receptor expressed in HEK293 cells assessed as intracellular cAMP accumulation incubated for 3 mins in presence of IBMX; assay type: functional, cell-based; procedure, shortened: as §2
[13] = molecular target: T3, Melanocortin receptor 4; assay: Agonist activity at human melanocortin 4 receptor expressed in HEK293 cells assessed as intracellular cAMP accumulation incubated for 3 mins in presence of IBMX; assay type: functional, cell-based; procedure, shortened: as §2
[14] = molecular target: T4, Melanocortin receptor 5; assay: Agonist activity at human melanocortin 5 receptor expressed in HEK293 cells assessed as intracellular cAMP accumulation incubated for 3 mins in presence of IBMX; assay type: functional, cell-based; procedure, shortened: as §2
[15] = molecular target: T2, Melanocortin receptor 3; assay: Agonist activity at human melanocortin 3 receptor expressed in HEK293 cells assessed as increase in intracellular cAMP accumulation incubated for 3 mins relative to MT-2; assay type: functional, cell-based
Procedure, shortened: (§4)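 Same cAMP protocol in stably transfected HEK293 cells: IBMX (0.5 mM) preincubation for 1 min, then a peptide concentration series for 3 min at 37 °C, and cAMP measured by competitive binding kit.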

[16] = molecular target: T3, Melanocortin receptor 4; assay: Agonist activity at human melanocortin 4 receptor expressed in HEK293 cells assessed as increase in intracellular cAMP accumulation incubated for 3 mins relative to MT-2; assay type: functional, cell-based
Procedure, shortened: as §4, with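 “kit. Act% max = highest cAMP level reached by the peptide divided by the highest level reached by MT-II, in percent.” for “kit.”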

[17] = molecular target: T4, Melanocortin receptor 5; assay: Agonist activity at human melanocortin 5 receptor expressed in HEK293 cells assessed as increase in intracellular cAMP accumulation incubated for 3 mins relative to MT-2; assay type: functional, cell-based; procedure, shortened: as §4

T4 sequence (P33032 whole entry): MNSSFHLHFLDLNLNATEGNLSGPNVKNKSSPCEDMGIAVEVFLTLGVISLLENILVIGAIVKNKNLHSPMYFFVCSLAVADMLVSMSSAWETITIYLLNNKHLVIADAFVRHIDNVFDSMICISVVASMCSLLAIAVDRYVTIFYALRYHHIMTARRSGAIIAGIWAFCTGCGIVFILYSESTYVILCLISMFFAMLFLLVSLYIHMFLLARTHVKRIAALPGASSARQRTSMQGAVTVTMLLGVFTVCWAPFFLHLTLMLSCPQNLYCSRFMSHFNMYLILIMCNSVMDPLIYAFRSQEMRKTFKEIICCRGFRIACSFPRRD
T3 sequence (P32245 whole entry): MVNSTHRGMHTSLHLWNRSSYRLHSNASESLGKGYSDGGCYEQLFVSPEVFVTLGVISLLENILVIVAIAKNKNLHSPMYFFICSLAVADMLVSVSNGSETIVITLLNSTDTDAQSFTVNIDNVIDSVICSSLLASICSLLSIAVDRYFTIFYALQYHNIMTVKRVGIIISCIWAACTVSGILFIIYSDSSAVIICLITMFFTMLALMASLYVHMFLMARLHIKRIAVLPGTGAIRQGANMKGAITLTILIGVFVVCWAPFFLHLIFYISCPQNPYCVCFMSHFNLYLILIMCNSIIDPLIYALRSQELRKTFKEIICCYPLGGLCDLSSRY
T2 sequence (P41968 whole entry): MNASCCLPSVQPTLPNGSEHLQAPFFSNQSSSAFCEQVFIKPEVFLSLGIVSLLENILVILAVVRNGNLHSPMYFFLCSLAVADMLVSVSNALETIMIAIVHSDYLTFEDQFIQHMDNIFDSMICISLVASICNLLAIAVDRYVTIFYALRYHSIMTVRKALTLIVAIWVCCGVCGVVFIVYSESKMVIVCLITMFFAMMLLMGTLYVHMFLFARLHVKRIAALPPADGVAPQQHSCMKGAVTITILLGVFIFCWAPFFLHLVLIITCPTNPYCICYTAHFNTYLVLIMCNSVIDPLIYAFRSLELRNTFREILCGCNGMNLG

IC50 [1]: > 5 µM
IC50 [2]: 0.59 µM
IC50 [3]: 1.3 µM
EC50 [4]: 0.86 µM
%max [5]: 100%
inhibition [6]: inactive
Activity [7]: 0%
Activity [8]: 0%
Activity [9]: 0%
Compound: CCCC[C@H](NC(C)=O)C(=O)N[C@H]1CC(=O)NCCCC[C@@H](C(N)=O)NC(=O)[C@H](Cc2c[nH]c3ccccc23)NC(=O)[C@H](CCCNC(=N)N)NC(=O)[C@@H](Cc2ccccc2)NC(=O)[C@@H]2CCCN2C(=O)[C@@H]2CCCN2C1=O (Ac-[Nle]DPP[dF]RWK-NH2; lactam 2-8)

IC50 [1]: > 5 µM
%max [5]: 100%
Compound: CCCC[C@H](NC(C)=O)C(=O)N[C@H]1CC(=O)NCCCC[C@@H](C(N)=O)NC(=O)[C@H](Cc2c[nH]c3ccccc23)NC(=O)[C@H](CCCNC(=N)N)NC(=O)[C@@H](Cc2ccc3ccccc3c2)NC(=O)[C@@H]2CCCN2C(=O)[C@@H]2CCCN2C1=O (Ac-[Nle]DPP[d2Nal]RWK-NH2; lactam 2-8)

inhibition [10]: inactive
%max [5]: 100%
Compound: CCCC[C@H](NC(C)=O)C(=O)N[C@@H]1CC(=O)NCCCC[C@H](C(N)=O)NC(=O)[C@H](Cc2c[nH]c3ccccc23)NC(=O)[C@H](CCCNC(=N)N)NC(=O)[C@H](Cc2ccc3ccccc3c2)NC(=O)[C@H]2CCCN2C(=O)[C@@H](Cc2c[nH]c3ccccc23)NC1=O

Compound: CCCC[C@H](NC(C)=O)C(=O)N[C@H]1CC(=O)NCCCC[C@@H](C(N)=O)NC(=O)[C@H](Cc2c[nH]c3ccccc23)NC(=O)[C@H](CCCNC(=N)N)NC(=O)[C@@H](Cc2ccccc2)NC(=O)[C@@H]2CCCN2C(=O)[C@H](Cc2c[nH]c3ccccc23)NC1=O
IC50 ([1]; hek293): > 5 µM
IC50 ([2]; hek293): 0.58 µM
IC50 ([3]; hek293): > 1 µM
IC50 [11]: > 1 µM
EC50 ([4]; hek293): 0.026 µM
EC50 [12]: > 1 µM
EC50 [13]: 0.22 µM
EC50 [14]: 0.073 µM

Compound: CCCC[C@H](NC(C)=O)C(=O)N[C@H]1CC(=O)NCCCC[C@@H](C(N)=O)NC(=O)[C@H](Cc2c[nH]c3ccccc23)NC(=O)[C@H](CCCNC(=N)N)NC(=O)[C@@H](Cc2ccc3ccccc3c2)NC(=O)[C@@H]2CCCN2C(=O)[C@H](Cc2c[nH]c3ccccc23)NC1=O
EC50 ([4]; hek293): > 1 µM

Compound: CCCC[C@@H](NC(C)=O)C(=O)N[C@H]1CC(=O)NCCCC[C@@H](C(N)=O)NC(=O)[C@@H](Cc2c[nH]c3ccccc23)NC(=O)[C@@H](CCCNC(=N)N)NC(=O)[C@@H](Cc2ccccc2)NC(=O)[C@@H]2CCCN2C(=O)[C@H](Cc2c[nH]c3ccccc23)NC1=O
%max [5]: 100%
%max [15]: 0%
%max [16]: 84%
%max [17]: 89%
